Reference: ChEMBL document CHEMBL4402562, “Discovery of Novel Peptidomimetic Boronate ClpP Inhibitors with Noncanonical Enzyme Mechanism as Potent Virulence Blockers in Vitro and in Vivo” (J Med Chem, 2020)
The source made the active and inactive calls. The calls are words filed in the database; no cut-off is given here. Where a SMILES comes first, the peptide text is derived from it. The star is where a group is joined. Cbz = O=C(OCc1ccccc1)*; CH2Cl = ClC*

Key:
[1] = biological target: T1, ATP-dependent Clp protease proteolytic subunit (Staphylococcus aureus (strain NCTC 8325), UniProt Q2G036); test: Binding affinity to N-terminal His6-sumo-tagged full length Staphylococcus aureus ClpP expressed in Escherichia coli […] assessed as shifting of melting peak of SaClpP by differential scanning calorimetry analysis
T1 sequence (Q2G036 whole entry): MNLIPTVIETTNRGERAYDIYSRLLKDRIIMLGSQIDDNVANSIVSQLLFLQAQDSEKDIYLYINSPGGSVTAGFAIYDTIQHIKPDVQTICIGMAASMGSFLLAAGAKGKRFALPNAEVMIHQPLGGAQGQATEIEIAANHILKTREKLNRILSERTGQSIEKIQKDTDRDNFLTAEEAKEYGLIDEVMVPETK
Procedure, shortened: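 DSC: 0.5 mg/mL (25 µM) SaClpP with 100 µM compound or two-fold dilution series, RT; scanned 30-90 °C at 1 °C/min, buffer-buffer scan subtracted; Tm from thermogram peak maximum; single run.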

[2] = biological target: T2, ATP-dependent Clp protease proteolytic subunit (Staphylococcus aureus (strain NCTC 8325)) (UniProt Q2G036); test: Binding affinity to N-terminal His6-sumo-tagged full length Staphylococcus aureus ClpP expressed in Escherichia coli […] assessed as change in melting temperature at 100 uM by differential scanning calorimetry analysis
T2 sequence (whole entry): T1 sequence (Q2G036 whole entry)
Procedure, shortened: (§1)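 DSC: SaClpP at 0.5 mg/mL (25 μM) incubated at RT with 100 μM inhibitor in assay buffer. Scanned at 1 °C/min over 30–90 °C, with a buffer-buffer scan subtracted. Tm taken as the thermogram peak maximum. Run once, single sample.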

[3] = biological target: T1, ATP-dependent Clp protease proteolytic subunit; test: Binding affinity to N-terminal His6-sumo-tagged full length Staphylococcus aureus ClpP expressed in Escherichia coli […] by ITC analysis
Procedure, shortened: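 ITC at 500 rpm stirring after 150 s equilibration. A discarded 1 μL first injection, then 19 injections of 2 μL over 5 s each, 2–3 min apart, into 200 μL sample cell. Reference power 7 μcal/s, high gain, 5-s filter, baseline-corrected fit.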

[4] = Inhibition of Pseudomonas aeruginosa ClpP1 expressed in Escherichia coli […] pre-incubated for 10 mins before Suc-LY- AMC addition and measured after 1 hr by fluorescence based assay relative to control
Procedure, shortened: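 PaClpP1 (0.5 μM monomer) in 25 mM Tris-Cl pH 7.5, 150 mM NaCl. Preincubated 10 min at RT with inhibitor, two-fold dilutions over 8 steps from 50 μM. Then 50 μM Suc-LY-AMC, 380/440 nm for 1 h at 37 °C, slopes normalized to DMSO. Thrice, triplicate wells.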

Staphylococcus aureus = test: Inhibition of Staphylococcus aureus ClpXP expressed in Escherichia coli […] at 1 to 100 uM using FITC-casein substrate in presence of ATP-regenerating system incubated for 50 mins by fluorescence based assay
Procedure, shortened: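 3.6 μM SaClpP with 3 μM SaClpX in 25 mM Hepes pH 7.5, 20 mM MgCl2, 30 mM KCl, 0.03% Tween 20, 10% glycerol, 2 mM DTT. ATP regeneration: 4 mM ATP, 20 U/mL creatine kinase, 16 mM creatine phosphate. FITC-casein 0.048 mg/mL, 494/521 nm for 50 min; slope 300–1200 s vs DMSO. Thrice, triplicate wells.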

[5] = biological target: T2, ATP-dependent Clp protease proteolytic subunit (Staphylococcus aureus (strain NCTC 8325)); test: Inhibition of N-terminal His6-sumo-tagged full length Staphylococcus aureus ClpP expressed in Escherichia coli […] assessed as enzyme activity recovery level at 20-fold molar excess pre-incubated for 10 mins before Suc-LY-AMC addition and measured after 1 hr followed by dialysis up to 72 hrs by fluorescence based assay relative to control; parameters: scale not given: the % may be the effect or the level left
Procedure, shortened: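 ClpP (1 μM, 100 mM Hepes pH 7.0, 100 mM NaCl) incubated 1 h at RT with 20-fold molar excess inhibitor or DMSO. Dialyzed at 4 °C, buffer changed after 6 h and then every 24 h. Aliquots assayed for peptidase activity with Suc-LY-AMC. Thrice, single sample.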

[6] = biological target: Coagulation factor X (Homo sapiens) (UniProt P00742); test: Inhibition of human F10a up to 100 uM pre-incubated for 10 mins before Pefachrome Fxa addition and measured after […] based assay
[7] = biological target: T2, ATP-dependent Clp protease proteolytic subunit (Staphylococcus aureus (strain NCTC 8325)); test: Binding affinity to N-terminal His6-sumo-tagged full length Staphylococcus aureus ClpP expressed in Escherichia coli […] assessed as melting temperature at 100 uM by differential scanning calorimetry analysis (reference value: 50.8 degC); procedure, shortened: as §1
[8] = Inhibition of AlgW (unknown origin) up to 100 uM pre-incubated for 10 mins before Abz-T-V-A-W-pNA addition and measured after 1 hr by fluorescence based assay
[9] = biological target: T2, ATP-dependent Clp protease proteolytic subunit (Staphylococcus aureus (strain NCTC 8325)); test: Inhibition of N-terminal His6-sumo-tagged full length Staphylococcus aureus ClpP expressed in Escherichia coli […] at 3 uM pre-incubated for 10 mins before 200 uM to 1 mM Suc-LY-AMC addition and measured after 1 hr by fluorescence based assay relative to control
Procedure, shortened: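 SaClpP (1 μM) in 100 mM Hepes pH 7.0, 100 mM NaCl preincubated 10 min at RT with 3 μM inhibitor. Suc-LY-AMC at 200 μM or 1 mM, fluorescence at 380/440 nm for 1 h at 37 °C. Slope relative to DMSO; three independent replicates.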

[10] = Inhibition of human ClpP (57 to 277 residues) expressed in Escherichia coli […] pre-incubated for 10 mins before Ac-WLA-AMC addition and measured after 1 hr by fluorescence based assay relative to control
Procedure, shortened: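 hClpP (3.5 μM monomer) in 25 mM Tris-HCl pH 8.0, 100 mM KCl. Preincubated 10 min at RT with inhibitor, two-fold dilutions over 8 steps from 100 μM. Then 100 μM Ac-WLA-AMC, 380/440 nm for 1 h at 37 °C, slopes normalized to DMSO. Thrice, triplicate wells.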

[11] = biological target: 20S proteasome (Homo sapiens) (UniProt P49721+P20618+P28074+P28062+P28065+P28072+P25786+P25787+P25788+P25789+P28066+P60900+O14818+Q8TAA3+P40306+A5LHX3+P49720+P28070+Q99436); test: Inhibition of 20S proteasome (unknown origin) pre-incubated before Suc-LLVY-AM addition and measured after 1 hr by fluorescence based assay; format: protein-complex assay
[12] = biological target: ATP-dependent Clp protease proteolytic subunit (Escherichia coli (strain K12), UniProt P0A6G7); test: Inhibition of Escherichia coli ClpP
ATP-dependent Clp protease proteolytic subunit (Escherichia coli (strain K12), UniProt P0A6G7), sequence (P0A6G7 whole entry): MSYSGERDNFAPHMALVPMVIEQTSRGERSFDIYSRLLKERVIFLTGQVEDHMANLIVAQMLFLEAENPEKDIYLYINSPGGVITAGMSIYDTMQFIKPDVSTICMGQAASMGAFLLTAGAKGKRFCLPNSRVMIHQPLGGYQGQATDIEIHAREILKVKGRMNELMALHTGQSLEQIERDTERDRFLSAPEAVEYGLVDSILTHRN

Coagulation factor X (Homo sapiens), sequence (P00742 41-179 limits assumed): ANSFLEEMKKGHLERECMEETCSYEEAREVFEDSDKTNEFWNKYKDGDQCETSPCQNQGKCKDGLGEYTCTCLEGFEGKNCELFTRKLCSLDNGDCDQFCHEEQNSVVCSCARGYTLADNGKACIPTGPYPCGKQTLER
Coagulation factor X (Homo sapiens), sequence (P00742 235-488 limits assumed): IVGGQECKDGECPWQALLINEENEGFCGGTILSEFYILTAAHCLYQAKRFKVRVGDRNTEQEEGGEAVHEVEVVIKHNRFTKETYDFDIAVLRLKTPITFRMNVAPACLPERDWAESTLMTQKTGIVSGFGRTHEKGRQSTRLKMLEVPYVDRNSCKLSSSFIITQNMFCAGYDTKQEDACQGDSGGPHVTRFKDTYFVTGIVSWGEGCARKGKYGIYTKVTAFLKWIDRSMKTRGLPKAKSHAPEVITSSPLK

EC50 [1]	ΔTm [2]	Kd [3]	IC50 [4]	inhibition (Staphylococcus aureus)	Activity [5]	inhibition [6]	Tm [7]	inhibition [8]	inhibition [9]	IC50 [10]	inhibition [11]	IC50 [12]	Compound
19.9 µM	29.5 to 42.2 °C	7.3 µM	3 to 25 µM	inactive	100%	inactive	66.5 °C	inactive	Active	3 to 25 µM	Active		CC(C)C[C@H](NC(=O)CNC(=O)c1cc(Cl)ccc1Cl)B1OC(=O)CC(CC(=O)O)(C(=O)O)O1 (stereo partly drawn)
												14.4 µM	CC(C)C[C@H](NC(=O)OCc1ccccc1)C(=O)N[C@@H](Cc1ccc(O)cc1)C(=O)CCl (Cbz-Leu-Tyr-CH2Cl)
